Data from ChEMBL document CHEMBL1154181 (J Med Chem, 2009).

Key:
Mus musculus [1] = experiment: (§1) Antinociceptive activity against radiant heat-induced nociception in po dosed CD1 mouse assessed as increase in tail withdrawal latency measured after 15 to 120 mins postdose by tail flick test in presence of 2 mg/kg, ip nicotinic receptor antagonist mecamylamine hydrochloride administered 30 mins before compound infusion; format: functional
How it was run: (§2)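 Antagonist given ip 30 min before oral dosing (naloxone 1, mecamylamine 2, yohimbine 2, CGP 35348 50 mg/kg). Tail flick with radiant heat at the tail tip, cut-off 15 s; latencies at 15–120 min converted to %MPE. Peak-time quantal response (≥50% MPE); ED50 from at least four groups of six male CD-1 mice.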

[2] = molecular target: T1, Alpha-2A adrenergic receptor (Homo sapiens) (UniProt P08913); experiment: Inhibition of [3H][…] binding to human recombinant adrenergic alpha2A receptor expressed in insect Sf9 cells at 10 uM after 60 mins
T1 sequence (whole entry): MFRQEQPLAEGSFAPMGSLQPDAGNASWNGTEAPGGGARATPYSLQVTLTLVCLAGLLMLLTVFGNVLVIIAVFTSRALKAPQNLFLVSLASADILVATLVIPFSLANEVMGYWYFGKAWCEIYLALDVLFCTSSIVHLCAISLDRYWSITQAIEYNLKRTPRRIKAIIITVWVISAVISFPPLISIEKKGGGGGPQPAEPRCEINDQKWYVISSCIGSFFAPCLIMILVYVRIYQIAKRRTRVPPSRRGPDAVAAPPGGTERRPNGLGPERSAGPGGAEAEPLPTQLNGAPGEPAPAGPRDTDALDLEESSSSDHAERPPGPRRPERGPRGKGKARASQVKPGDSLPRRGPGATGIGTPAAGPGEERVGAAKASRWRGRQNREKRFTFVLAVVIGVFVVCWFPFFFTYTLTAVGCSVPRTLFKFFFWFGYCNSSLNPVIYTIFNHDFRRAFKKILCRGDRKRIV
How it was run: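 Sf9 membranes expressing human recombinant α2A, with 1 nM [3H]-MK-912. Nonspecific binding defined by 10 μM WB-4101. Buffer 50 mM Tris-HCl pH 7.4, 12.5 mM MgCl2, 2 mM EDTA. Incubated 60 min at 25 °C, then filtered and counted by scintillation. Duplicate; 1% DMSO final.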

[3] = molecular target: T2, Alpha-1B adrenergic receptor (Rattus norvegicus) (UniProt P15823); conditions: Wistar, Liver, Membrane, 10 uM
T2 sequence (whole entry): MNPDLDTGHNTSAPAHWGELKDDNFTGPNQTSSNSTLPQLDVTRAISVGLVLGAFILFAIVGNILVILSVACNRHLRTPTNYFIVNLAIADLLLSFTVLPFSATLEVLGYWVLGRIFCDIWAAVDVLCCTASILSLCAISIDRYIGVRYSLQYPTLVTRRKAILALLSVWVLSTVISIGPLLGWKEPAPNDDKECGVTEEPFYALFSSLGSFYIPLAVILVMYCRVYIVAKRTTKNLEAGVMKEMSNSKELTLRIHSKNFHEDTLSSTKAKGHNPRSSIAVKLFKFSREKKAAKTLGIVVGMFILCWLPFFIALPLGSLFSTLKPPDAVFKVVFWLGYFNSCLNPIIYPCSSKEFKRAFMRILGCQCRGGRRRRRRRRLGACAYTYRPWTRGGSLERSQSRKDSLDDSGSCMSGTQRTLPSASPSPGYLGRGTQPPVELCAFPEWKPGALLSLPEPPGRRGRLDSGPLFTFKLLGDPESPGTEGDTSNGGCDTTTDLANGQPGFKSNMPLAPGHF

[4] = molecular target: T3, Alpha-1B adrenergic receptor (Rattus norvegicus, UniProt P15823); experiment: Displacement of [3H]prazosin from adrenergic Alpha-1B receptor in Wistar rat liver membrane after 60 mins; format: cell membranes
T3 sequence (P15823 whole entry): T2 sequence (whole entry)

Mus musculus [5] = experiment: Antinociceptive activity against radiant heat-induced nociception in icv dosed CD1 mouse assessed as increase in tail withdrawal latency measured after 15 to 120 mins postdose by tail flick test; format: functional
How it was run: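 Male CD-1 mice anesthetized with ketamine-xylazine (80 + 10 mg/kg ip). Dosed into the right lateral ventricle (+2 mm ML, −0.3 mm AP to bregma, 2 mm depth). Tail flick with radiant heat, cut-off 15 s. Latency read at 15–120 min as %MPE.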

Mus musculus [6] = experiment: (§3) Antinociceptive activity against thermal nociception in po dosed CD1 mouse assessed as increase in latency period to elicit jumping or hind paw licking measured after 15 to 90 mins postdose by hot plate method in presence of 2 mg/kg, ip nicotinic receptor antagonist mecamylamine hydrochloride administered 30 mins before compound infusion; format: functional
How it was run: (§4)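 Antagonist given ip 30 min before oral dosing (naloxone 1, mecamylamine 2, yohimbine 2, CGP 35348 50 mg/kg). Hot plate at 48.5 ± 0.1 °C inside a cylinder, cut-off 60 s; latencies at 15–90 min as %MPE. Peak-time quantal response (≥50% MPE); ED50 from at least four groups of six male CD-1 mice.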

Mus musculus [7] = experiment: as §3, with “1” for “2”, “opioid” for “nicotinic”, “naloxone” for “mecamylamine”; format: functional; how it was run: as §4
Mus musculus [8] = experiment: Antinociceptive activity against radiant heat-induced nociception in po dosed CD1 mouse assessed as increase in tail withdrawal latency measured after 15 to 120 mins postdose by tail flick test; format: functional
How it was run: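 Male CD-1 mice, 25–30 g; oral dosing. Radiant heat focused 3–4 cm from tail tip of hand-restrained mice; tail withdrawal latency recorded, cutoff 15 s at 15 V. Baseline = mean of three readings 15 min apart; latency at 15–120 min.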

Mus musculus [9] = experiment: as §1, with “alpha-2-adrenergic” for “nicotinic”, “yohimbine” for “mecamylamine”; format: functional; how it was run: as §2
Mus musculus [10] = experiment: Antinociceptive activity in sc dosed mouse assessed as reduction in number of noxious stimulus-induced writhes; format: functional
[11] = molecular target: T4, Alpha-1A adrenergic receptor (Rattus norvegicus, UniProt P43140); experiment: Displacement of [3H]prazosin from adrenergic alpha1A receptor in Wistar rat submaxillary gland after 60 mins; format: tissue-based
T4 sequence (P43140 whole entry): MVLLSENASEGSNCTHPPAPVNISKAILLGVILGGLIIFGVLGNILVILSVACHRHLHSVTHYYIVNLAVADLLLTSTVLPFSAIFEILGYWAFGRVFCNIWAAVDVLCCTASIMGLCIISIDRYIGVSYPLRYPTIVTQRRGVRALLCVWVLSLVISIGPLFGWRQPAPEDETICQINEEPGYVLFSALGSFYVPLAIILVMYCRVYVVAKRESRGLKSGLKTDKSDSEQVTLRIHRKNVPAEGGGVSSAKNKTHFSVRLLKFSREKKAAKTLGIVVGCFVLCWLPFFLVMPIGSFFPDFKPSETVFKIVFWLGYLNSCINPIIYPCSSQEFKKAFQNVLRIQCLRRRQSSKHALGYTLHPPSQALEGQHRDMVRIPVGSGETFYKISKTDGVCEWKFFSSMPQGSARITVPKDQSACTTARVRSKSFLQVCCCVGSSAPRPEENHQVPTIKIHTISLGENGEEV

Emax [2]: 100% | Emax [3]: 99% | IC50 [4]: 102 nM | IC50 [11]: 56 nM
Structure (SMILES): C=Cc1c(C)nn(CCCN2CCN(c3ccc(C)cc3)CC2)c(=O)c1N
ED50 (Mus musculus [1]): 2.3 mg/kg | ED50 (Mus musculus [5]): 3.5 µg | ED50 (Mus musculus [6]): 0.7 mg/kg | ED50 (Mus musculus [7]): 1.1 mg/kg | ED50 (Mus musculus [8]): 0.8 mg/kg | ED50 (Mus musculus [9]): 6.1 mg/kg | ED50 (Mus musculus [10]): 2.5 mg/kg
